Screening results (PubChem BioAssay)
PG9 Ab binder – binders of HIV-1 gp120 antibody PG9, primary screen, biochemical, TR-FRET | HIV-1 gp120 / PG9 antibody interaction | TR-FRET gp120-PG9 antibody binding | inhibition, % at 6.7 µM | hit rate 0.43% among 360,000; in the data active = inhibition above about 8.5%
NR1D1 modulator – modulators of Rev-erb alpha DNA binding, primary screen, biochemical, FITC-DNA, fluorescence polarization, uHTS. Nuclear receptor subfamily 1 group D member 1 (Homo sapiens), P20393. Rev-erbα–FITC-DNA binding, 90 min. activity, % at 10 µM. hit rate 0.79% among 370,000. AID 1259318, 2017;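 active = activity above about 14%, limit read from the data; passing the limit was not always enough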;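 also: 0% = DMSO wells with 35 nM protein and 100% = DMSO wells with 750 nM protein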
Target sequence (P20393 whole entry, looked up): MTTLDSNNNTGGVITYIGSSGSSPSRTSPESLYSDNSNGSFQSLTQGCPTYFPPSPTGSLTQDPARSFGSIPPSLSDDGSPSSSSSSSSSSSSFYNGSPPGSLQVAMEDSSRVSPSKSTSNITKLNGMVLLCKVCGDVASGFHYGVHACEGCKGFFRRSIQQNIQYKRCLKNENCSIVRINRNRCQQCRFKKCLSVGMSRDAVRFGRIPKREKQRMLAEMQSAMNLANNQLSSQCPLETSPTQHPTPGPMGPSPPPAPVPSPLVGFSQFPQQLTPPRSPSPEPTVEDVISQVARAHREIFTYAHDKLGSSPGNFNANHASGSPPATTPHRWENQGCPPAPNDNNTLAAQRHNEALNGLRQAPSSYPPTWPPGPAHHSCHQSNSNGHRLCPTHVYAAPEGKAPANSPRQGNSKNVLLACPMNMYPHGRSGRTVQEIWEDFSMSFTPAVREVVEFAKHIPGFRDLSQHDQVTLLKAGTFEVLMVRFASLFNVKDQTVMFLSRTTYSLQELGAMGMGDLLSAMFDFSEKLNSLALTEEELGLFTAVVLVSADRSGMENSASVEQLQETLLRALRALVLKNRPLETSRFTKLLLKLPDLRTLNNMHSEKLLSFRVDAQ
NR2E3 ag-1 – inhibitors of NR2E3-RetCOR corepressor binding, primary screen, NR2E3 agonist project, biochemical, TR-FRET, GST-NR2E3, biotin-RetCOR | AID 2300, 2010 | hit rate 0.12% among 320,000 | inhibition of corepressor binding, % at 4.78 µM | 1536-well;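 active = percent inhibition above the cutoff of mean plus 3 SD of all tested compounds, set per screening campaign, cut at about 20% in these data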;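 also: 0% = DMSO wells and 100% = biotin wells as full block of FRET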
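Material: NR2E3–RetCOR corepressor complex | Quantity: 1.35 nM GST-tagged NR2E3 final | Schedule: 5 h at 4 °C | Replication: Singlicate compound wells | Reagent: RetCOR corepressor, biotinylated, 7 nM | Controls: Biotin wells as high control, 0.6% DMSO wells as low control | Signal: TR-FRET, Eu(K)-anti-GST donor, streptavidin-D2 acceptor, ex 340, em 617/671 nm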
NR2E3 ag-2 – NR2E3 agonists in two-hybrid cells, primary screen, cell-based, luminescence, CHO-S, Gal4-NCOR/VP16-NR2E3. inhibition of corepressor binding, % at 3.98 µM. luciferase. AID 602229, 2012. hit rate 0.35% among 360,000;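 active = inhibition above the mean of all tested compounds plus 3 SD, cut at about 70% in these data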;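 also: 0% = DMSO with NR2E3 transfected cells and 100% = cells lacking NR2E3 construct; higher means lower luciferase signal from less NR2E3 corepressor binding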
NR1D1 mod conf – modulators of Rev-erb alpha DNA binding, confirmation, biochemical, FITC-DNA, fluorescence polarization, single point | shares compounds with NR1D1 modulator | 90 min | activation, % at 25 µM | hit rate 61% among 3,000 | AID 1259319, 2017;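 active = activation at or above a set limit, or at least 3 SD above the negative control mean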;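 also: 0% = 35 nM protein with DMSO and 100% = 750 nM protein high control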
RORg DNA counter – modulation of RORgamma DNA binding, dose response, counter-screen for Rev-erb alpha modulator project, biochemical, fluorescence polarization, FITC-DNA; purified RORgamma protein-FITC-DNA binding; shares compounds with NR1D1 modulator; hit rate 8% among 910; AID 1259320, 2017; IC50, µM;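 active = Compounds whose fitted half-maximal concentration for disrupting protein-DNA binding is below 10 micromolar; the record names Rev-erb in its text, so the target is in doubt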
* marks the source's active call; other numbers are inactive results; i = inactive; nt = no result given. In the library only some 1.5% were active in any assay of this set; here they are far more common.

SMILES | PG9 Ab binder | NR1D1 modulator | NR2E3 ag-1 | NR2E3 ag-2 | NR1D1 mod conf | others
O=C(c1ccc(OC2CCN(Cc3ccccc3O)CC2)cc1)N1CCCCC1 | -2.5 | 36.1* | 1.1 | 2.1 | 1.6
COC(=O)[C@H]1C[C@@]2(N3CCCC3)c3ccccc3N[C@H]2N1S(C)(=O)=O | nt | -6.5 | nt | nt | nt
CCCCOC(=O)CSc1nc(N)c(C#N)c(-c2ccc(OCC)cc2)c1C#N | 0.2 | 49.1* | -2.6 | 1.9 | 35.5* | RORg DNA counter=>40
O=C(Nc1ccc(Cl)cc1)O[C@@H]1CC[C@@]23CCCN2C(=O)CCC[C@H]3C1 | nt | 2.3 | nt | nt | nt
COc1ccccc1-c1ccc2c(c1)C(C)(Cc1ccccc1C#N)C(=O)N2 (stereo not given) | 0.2 | 47.8* | nt | 33.5 | 41.6* | RORg DNA counter=>40
O=C1Nc2ccccc2C1Cc1ccccc1 (stereo not given) | -0.9 | -7.1 | 1.1 | -3.3 | nt
COC(=O)[C@]12C[C@H](CC(=O)N3CCSCC3)C(=O)N(Cc3cccc4ccccc34)C1=C[C@H](C1CCCC1)O[C@@H]2C | nt | 0.9 | nt | nt | nt
O=C(C1=NN[C@@H]2C(=O)N(Cc3ccccc3)C(=O)[C@H]12)c1ccc([N+](=O)[O-])cc1 | -0.2 | 15.9* | -0.3 | 3.3 | 4.2
O=C(C1CC1)N1CCc2cc(Br)c(S(=O)(=O)NCCCN3CCCCC3)cc21 | nt | -0.5 | nt | nt | nt
COC(=O)c1cc(-c2cccs2)c(=O)n2c1CCC2 | nt | -0.3 | nt | nt | nt
Cc1c(NC(=O)C2CCCN(S(=O)(=O)c3c(C(C)C)cc(C(C)C)cc3C(C)C)C2)c(=O)n(-c2ccccc2)n1C (stereo not given) | nt | 28.5* | nt | nt | 24.5*
COc1ccccc1Oc1ccc2c(c1)C(=O)N(c1ccccc1)C2=O | 1.0 | 67.2* | -2.5 | -25.6 | 47.9* | RORg DNA counter=>40
CC1Cc2ccccc2N1C(=O)COC(=O)c1ccc(O)cc1 (stereo not given) | 2.6 | 0.3 | 0.1 | 20.1 | nt
O=C(Nc1nc(-c2cccs2)c(-c2cccs2)s1)C1CCCC1 | 4.0 | 80.3* | nt | -5.2 | 113.9* | RORg DNA counter=i
CSc1nnc(N2C(=O)C(O)=C(C(=O)c3ccco3)C2c2cccc(Cl)c2)s1 (stereo not given) | 0.3 | 30.6* | 9.6 | -46.2 | 29.3* | RORg DNA counter=>40
CC(C)(C)OC(=O)NCc1ccccc1/C=C/S(=O)(=O)NCCc1ccccc1 | nt | -4.9 | nt | nt | nt
CCCCOC(=O)CSc1nc(N)c(C#N)c(-c2ccc(OC)cc2)c1C#N | -1.1 | 52.6* | -0.4 | -3.7 | 27.8*
Cc1ccc(-c2nnn3c2nc(NCCc2ccc(S(N)(=O)=O)cc2)c2ccccc23)cc1 | 4.0 | 48.3* | 2.0 | -10.9 | 29.8*
CN(C)/C=N/c1ncc(C(=O)c2ccc(-c3ccccc3)cc2)s1 | 1.5 | 16.5* | 3.9 | -50.3 | 10.2
c1ccc2cc3[nH]c(CNc4nc(N5CCOCC5)nc5c4ncn5-c4ccsc4)nc3cc2c1 | nt | 0.3 | nt | nt | nt
O=C(CSc1nnc(COc2ccccc2)n1-c1ccccc1)Nc1ccc(S(=O)(=O)Nc2nccs2)cc1 | nt | -0.8 | nt | nt | nt
Cc1ccc(Cl)cc1N1CCN(S(=O)(=O)c2ccc(-c3ccc(=O)[nH]n3)o2)CC1 | 0.3 | 135.1* | -4.3 | -16.8 | 137.6* | RORg DNA counter=>40
CN(C)c1ccc(N=Nc2ccccc2C(=O)OCC(=O)N(C)c2ccccc2)cc1 | -2.5 | 22.5* | -0.4 | -31.3 | 23.3*
O=C(c1ccco1)N1CCC(Oc2cccnc2)CC1 | nt | -4.2 | nt | nt | nt
CC/C(=N\Nc1ccccc1[N+](=O)[O-])c1ccc(O)cc1 | -4.0 | 14.7* | -0.9 | -46.0 | -2.4
SMILES | PG9 Ab binder | NR1D1 modulator | NR2E3 ag-1 | NR2E3 ag-2 | NR1D1 mod conf | others
CCC1SC(C)C/C(=N/NC(N)=O)C1C (stereo not given) | -1.5 | -3.0 | 2.8 | 5.1 | nt
COC(=O)[C@]12C[C@H](CC(=O)N3CCN(C(=O)C4CC4)CC3)C(=O)N(Cc3cccc4ccccc34)C1=C[C@H](C1CCCC1)O[C@@H]2C | nt | 0.5 | nt | nt | nt
COc1ccc(/C=C2/SC(=O)N(CCC(=O)Nc3ccccc3)C2=O)cc1OC | -37.4 | 23.9* | -0.3 | -5.4 | 31.2* | RORg DNA counter=>40
COc1ccccc1NC(=O)CSc1nnnn1-c1ccccc1OC | -1.0 | 3.6 | 0.8 | -21.0 | nt
Clc1cccc(CNc2nc(-c3ccccn3)nnc2-c2ccccc2)c1 | nt | -9.5 | nt | nt | nt
COc1ccc2c(c1)c(/C=C/c1cc[n+](C)cc1)cn2C | -21.8 | 100.3* | -12.1 | -8.1 | 78.6* | RORg DNA counter=>40
Cc1ccc2nc(-c3cccc(Br)c3)cc(C(=O)NCC3CCCO3)c2c1 (stereo not given) | -3.0 | 24.0* | 0.7 | -14.0 | 8.8
COC(=O)Cn1c(=NC(=O)CSCC(=O)Nc2cc(C)on2)sc2cc(C(=O)OC)ccc21 | -1.8 | 5.1 | 0.2 | -6.4 | nt
Cc1cc(C(=O)O[C@@H]2CCC[C@]3(C(=O)N(Cc4ccccc4)c4ccccc43)[C@H]2NC(=O)CCc2ccccc2)no1 | nt | 6.6 | nt | nt | nt
CCCCCc1ccc(NC(=O)OCCCN2CCC3(CCC(c4ccccc4)CC3)C2=O)cc1 (stereo not given) | nt | -0.9 | nt | nt | nt
C=CCN1C(=O)[C@@H](CC(=O)NCc2cccc(C(F)(F)F)c2)[C@]2(C(=O)OC)CCCCC=C12 | nt | 1.0 | nt | nt | nt
CCOC(=O)N1CCC(n2c(SCC(=O)c3ccccc3)nc3ccsc3c2=O)CC1 | -2.2 | 36.8* | -0.7 | 5.3 | 55.4* | RORg DNA counter=i
O=C(Nc1ccccc1C(F)(F)F)OCCN1C(=O)CCC12CCC(c1ccccc1)CC2 (stereo not given) | nt | 26.5* | nt | nt | 28.3* | RORg DNA counter=>40
CCn1c(N)nc2c1c(=O)n(C)c(=O)n2C | -1.9 | -1.3 | 3.0 | -1.0 | nt
CC(=O)N1[C@@H](CO)[C@@H](c2ccc(-c3cccc(F)c3)cc2)[C@@H]1CNCC1CCC1 | nt | 8.9 | nt | nt | nt
Cn1c(=O)c2c(nc(SCC(=O)c3cccs3)n2Cc2ccc(F)cc2)n(C)c1=O | 0.8 | 133.4* | 1.6 | -7.5 | 99.9* | RORg DNA counter=>40
CN(C)c1ccc(C=NN2C(=O)CSC2=S)c(Cl)c1 | -2.1 | 22.5* | nt | 3.1 | -3.1
Cc1ccc(CNC(=O)O[C@H]2CC[C@@]34CCCN3C(=O)CCC[C@H]4[C@H]2C)cc1 | nt | -2.5 | nt | nt | nt
COC(=O)Cn1cc(/C=C/c2cc[n+](C)cc2)c2ccccc21 | -2.6 | 54.9* | -7.0 | -6.1 | 63.3* | RORg DNA counter=>40
CCOc1ccc(-c2cc(C(=O)OC)nc3c2c(=O)n(C)c(=O)n3C)cc1 | 0.6 | 38.9* | -1.6 | -6.1 | 0.3
O=S(=O)(c1cccc2nsnc12)N1CCNCC1 | -0.6 | 24.9* | 1.7 | -31.5 | -5.0
COc1ccccc1NS(=O)(=O)c1ccc2oc(SCC(C)=O)nc2c1 | -0.6 | 3.4 | 3.3 | 42.0 | nt
O=C(Nc1ccc(F)cc1)Nc1c(-c2ccc(F)cc2)nc2ncccn12 | nt | -6.0 | nt | nt | nt
Cn1c(/C=C/c2ccccc2[N+](=O)[O-])nc2ccccc2c1=O | 0.7 | 5.0 | nt | -18.3 | nt
